Experimental data as given in ChEMBL document CHEMBL1926538, “3,5-Disubstituted-thiazolidine-2,4-dione analogs as anticancer agents: design, synthesis and biological characterization” (Eur J Med Chem, 2012).
The source made the active and inactive calls. The calls are words filed in the database; no cut-off is given here.

What was measured:
[1] = molecular target: RAC-beta serine/threonine-protein kinase (Homo sapiens) (UniProt P31751); test: Inhibition of AKT2 at 10 uM
U-937 [2] = test: Induction of apoptosis in human U937 cells assessed as early apoptotic cells at 10 uM after 18 hrs by annexinV-propidium iodide staining-based flow cytometric analysis (reference value: 4.3%); type: functional
[3] = molecular target: Cyclin-dependent kinase 2 (Homo sapiens) (UniProt P24941); test: Inhibition of CDK2 at 10 uM
[4] = molecular target: MAP kinase p38 (Homo sapiens) (UniProt O15264+Q15759+Q16539+P53778); test: Inhibition p38 phosphorylation in human U937 cells at 1 to 10 uM after 1 hr by Western blot analysis; type: cell-based; details: U-937
In short: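 p38 blot in U937: cells at 5 × 10⁵/mL in RPMI 1640 plus 10% FBS, exposed 1 h, sonicated in SDS sample buffer containing phosphatase inhibitors, boiled; immunoblot with primary antibody overnight at 4 °C, HRP secondary, chemiluminescent detection.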

U-937 [5] = test: Induction of apoptosis in human U937 cells assessed as viable cells at 10 uM after 6 hrs by annexinV-propidium iodide staining-based flow cytometric analysis (reference value: 80.3%); type: functional; details: U-937, 6 h, read-out: Activity
U-937 [6] = test: Antiproliferative activity in human U937 cells assessed as inhibition of DNA synthesis at 10 to 30 uM after 24 hr by [3H]thymidine incorporation assay; type: functional, cell-based
In short: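 U937 cells, 2 × 10⁴/well, incubated with compound at various concentrations for 1 h or 24 h in presence of 1 µCi [³H]-thymidine. Cells harvested and counted by liquid scintillation. Incorporation expressed as % inhibition versus control. Significance by one-way ANOVA.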

[7] = molecular target: Ribosomal protein S6 kinase alpha-1 (Homo sapiens) (UniProt Q15418); test: Inhibition of RSK1 at 10 uM
U-937 [8] = test: Induction of apoptosis in human U937 cells assessed as early apoptotic cells at 3 uM after 3 hrs by annexinV-propidium iodide staining-based flow cytometric analysis (reference value: 2.8%); type: functional
[9] = molecular target: Tyrosine-protein kinase SYK (Homo sapiens) (UniProt P43405); test: Inhibition of SYK at 10 uM
U-937 [10] = test: Cell cycle arrest in human U937 cells assessed as accumulation at S-phase at 10 uM after 24 hrs by propidium iodide staining-based flow cytometric analysis; type: functional
In short: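 Cells cultured in RPMI 1640 with 10% FBS and treated 24 h at the indicated concentrations. Stained with propidium iodide for 4 h at 4 °C in the dark. Flow cytometry gave the percentage of cells in G₀/G₁, S, G₂/M and sub-G₁ phases.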

[11] = molecular target: MAP/microtubule affinity-regulating kinase 3 (Homo sapiens) (UniProt P27448); test: Inhibition of c-TAK1 at 10 uM
[12] = molecular target: Tyrosine-protein kinase BTK (Homo sapiens) (UniProt Q06187); test: Inhibition of BTK at 10 uM
[13] = molecular target: Dual specificity mitogen-activated protein kinase kinase 1 (Homo sapiens) (UniProt Q02750); test: Inhibition of MEK1 at 10 uM
U-937 [14] = test: Induction of apoptosis in human U937 cells assessed as viable cells at 10 uM after 18 hrs by annexinV-propidium iodide staining-based flow cytometric analysis (reference value: 87.2%); type: functional; details: U-937, 18 h, read-out: Activity
[15] = molecular target: Serine/threonine-protein kinase D2 (Homo sapiens) (UniProt Q9BZL6); test: Inhibition of PKD2 at 10 uM
[16] = molecular target: Aurora kinase A (Homo sapiens) (UniProt O14965); test: Inhibition of aurora A kinase at 10 uM
[17] = molecular target: Serine/threonine-protein kinase MARK1 (Homo sapiens) (UniProt Q9P0L2); test: Inhibition of MARK1 at 10 uM
[18] = molecular target: Dual specificity mitogen-activated protein kinase kinase 2 (Homo sapiens) (UniProt P36507); test: Inhibition of MEK2 at 10 uM
[19] = molecular target: RAF proto-oncogene serine/threonine-protein kinase (Homo sapiens) (UniProt P04049); test: Inhibition of Raf-mediated ERK phosphorylation in human DU145 cells at 10 to 20 uM after 24 hrs by Western blot analysis; type: cell-based; details: DU-145
In short: (§1)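 Cells in RPMI 1640 with 10% heat-inactivated FBS, 37 °C, 5% CO2; treated in growing medium (DU145 24 h; U937 1 h at 5 × 10⁵/mL). Lysed by sonication in SDS sample buffer with protease inhibitors plus 1 mM orthovanadate and pyrophosphate, boiled 5 min. Blots blocked in 5% milk, primary antibodies 1:1000 overnight at 4 °C, HRP secondary 1:2000, chemiluminescence; α-tubulin loading control.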

U-937 [20] = test: inhibition of PI3K-mediated 4-EBP1 phosphorylation in human U937 cells 1 to 10 uM after 1 hr by Western blot analysis; type: cell-based; in short: as §1
[21] = molecular target: RAC-alpha serine/threonine-protein kinase (Homo sapiens) (UniProt P31749); test: Inhibition of AKT1 at 10 uM
[22] = molecular target: Dual specificity tyrosine-phosphorylation-regulated kinase 1A (Homo sapiens) (UniProt Q13627); test: Inhibition of DYRK1a at 10 uM
[23] = molecular target: Serine/threonine-protein kinase Sgk1 (Homo sapiens) (UniProt O00141); test: Inhibition of SGK1 at 10 uM
[24] = Inhibition of PKGa at 10 uM
[25] = molecular target: Calcium/calmodulin-dependent protein kinase type II subunit beta (Homo sapiens) (UniProt Q13554); test: Inhibition of CAMK2 at 10 uM
[26] = molecular target: Protein kinase C beta type (Homo sapiens) (UniProt P05771); test: Inhibition of PKCbeta2 at 10 uM
U-937 [27] = test: Induction of apoptosis in human U937 cells assessed as late apoptotic cells at 3 uM after 6 hrs by annexinV-propidium iodide staining-based flow cytometric analysis (reference value: 13.8%); type: functional
[28] = molecular target: Serine/threonine-protein kinase PAK 2 (Homo sapiens) (UniProt Q13177); test: Inhibition of PAK2 at 10 uM
[29] = molecular target: RAF proto-oncogene serine/threonine-protein kinase (Homo sapiens) (UniProt P04049); test: Inhibition of c-Raf at 10 uM
[30] = molecular target: Casein kinase I isoform delta (Homo sapiens) (UniProt P48730); test: Inhibition of Ckld at 10 uM
[31] = molecular target: Tyrosine-protein kinase Lck (Homo sapiens) (UniProt P06239); test: Inhibition of LCK at 10 uM
M12 = test: Growth inhibition of human M12 cells after 24 hrs by MTS assay; type: functional, cell-based
In short: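 Cells in RPMI 1640 with 10% heat-inactivated FBS, seeded 2 × 10⁴ cells/well and exposed 24 h. MTS reagent added, then 1 h further incubation at 37 °C, 5% CO₂. Formazan absorbance read at 490 nm. Viability expressed as percentage of untreated controls.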

[32] = molecular target: Receptor-type tyrosine-protein kinase FLT3 (Homo sapiens) (UniProt P36888); test: Inhibition of FLT3 at 10 uM
U-937 [33] = test: Induction of apoptosis in human U937 cells assessed as necrotic cells at 10 uM after 18 hrs by annexinV-propidium iodide staining-based flow cytometric analysis (reference value: 0.7%); type: functional

RAF proto-oncogene serine/threonine-protein kinase (Homo sapiens), sequence (P04049 whole entry, canonical isoform): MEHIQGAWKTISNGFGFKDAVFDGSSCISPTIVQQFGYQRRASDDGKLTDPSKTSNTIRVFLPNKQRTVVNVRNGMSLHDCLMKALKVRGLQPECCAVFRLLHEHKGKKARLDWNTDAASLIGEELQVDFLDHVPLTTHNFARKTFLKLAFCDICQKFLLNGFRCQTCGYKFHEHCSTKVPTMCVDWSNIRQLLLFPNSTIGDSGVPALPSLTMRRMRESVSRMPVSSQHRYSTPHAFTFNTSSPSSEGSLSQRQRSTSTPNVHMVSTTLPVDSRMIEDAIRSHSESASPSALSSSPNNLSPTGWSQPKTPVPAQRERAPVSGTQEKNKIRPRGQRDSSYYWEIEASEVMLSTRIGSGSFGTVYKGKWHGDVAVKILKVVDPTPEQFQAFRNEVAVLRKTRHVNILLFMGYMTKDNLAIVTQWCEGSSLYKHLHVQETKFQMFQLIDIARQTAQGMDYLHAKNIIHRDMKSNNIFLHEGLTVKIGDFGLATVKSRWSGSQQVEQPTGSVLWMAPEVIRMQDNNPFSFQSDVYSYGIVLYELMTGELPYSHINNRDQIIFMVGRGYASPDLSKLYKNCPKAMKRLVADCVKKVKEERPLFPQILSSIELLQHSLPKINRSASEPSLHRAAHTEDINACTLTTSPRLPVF
Tyrosine-protein kinase BTK (Homo sapiens), sequence (Q06187 whole entry): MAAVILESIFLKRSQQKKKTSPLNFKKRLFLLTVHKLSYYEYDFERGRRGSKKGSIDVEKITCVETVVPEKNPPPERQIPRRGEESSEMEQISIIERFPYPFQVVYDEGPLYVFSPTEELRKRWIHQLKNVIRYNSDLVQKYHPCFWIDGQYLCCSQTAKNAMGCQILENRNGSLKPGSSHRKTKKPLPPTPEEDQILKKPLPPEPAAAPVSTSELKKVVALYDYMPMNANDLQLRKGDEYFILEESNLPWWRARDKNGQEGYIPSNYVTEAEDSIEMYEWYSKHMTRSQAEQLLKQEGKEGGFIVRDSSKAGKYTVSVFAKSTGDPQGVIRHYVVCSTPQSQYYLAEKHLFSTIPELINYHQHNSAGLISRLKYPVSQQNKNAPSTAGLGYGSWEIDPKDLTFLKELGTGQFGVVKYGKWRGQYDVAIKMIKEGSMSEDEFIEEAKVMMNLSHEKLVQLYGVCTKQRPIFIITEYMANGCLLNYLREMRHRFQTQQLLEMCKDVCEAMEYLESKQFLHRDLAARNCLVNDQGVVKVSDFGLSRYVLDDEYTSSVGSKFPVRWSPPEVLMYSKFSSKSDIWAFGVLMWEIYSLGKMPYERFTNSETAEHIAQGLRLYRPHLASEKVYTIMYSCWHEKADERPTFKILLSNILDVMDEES
Serine/threonine-protein kinase MARK1 (Homo sapiens), sequence (Q9P0L2 whole entry, looked up): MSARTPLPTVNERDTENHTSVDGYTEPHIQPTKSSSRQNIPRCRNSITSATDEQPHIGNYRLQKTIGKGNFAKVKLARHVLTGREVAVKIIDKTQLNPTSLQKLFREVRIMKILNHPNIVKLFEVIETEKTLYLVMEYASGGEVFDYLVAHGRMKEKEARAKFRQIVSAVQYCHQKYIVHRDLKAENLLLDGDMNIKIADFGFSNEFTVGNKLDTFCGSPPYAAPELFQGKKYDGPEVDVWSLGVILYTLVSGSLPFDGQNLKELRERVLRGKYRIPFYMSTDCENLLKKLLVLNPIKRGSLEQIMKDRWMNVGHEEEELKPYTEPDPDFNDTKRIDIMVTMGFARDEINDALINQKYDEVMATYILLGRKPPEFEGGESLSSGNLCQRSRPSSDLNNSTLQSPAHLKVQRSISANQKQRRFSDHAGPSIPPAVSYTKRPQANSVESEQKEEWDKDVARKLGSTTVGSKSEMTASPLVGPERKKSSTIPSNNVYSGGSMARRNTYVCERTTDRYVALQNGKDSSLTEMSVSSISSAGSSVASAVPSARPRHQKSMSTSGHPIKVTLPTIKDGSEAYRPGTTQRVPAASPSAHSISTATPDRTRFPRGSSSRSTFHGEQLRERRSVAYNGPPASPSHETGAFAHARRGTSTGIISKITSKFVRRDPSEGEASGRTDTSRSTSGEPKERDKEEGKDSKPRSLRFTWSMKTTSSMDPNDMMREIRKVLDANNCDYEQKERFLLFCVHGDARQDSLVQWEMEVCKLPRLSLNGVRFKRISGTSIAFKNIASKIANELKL
Protein kinase C beta type (Homo sapiens), sequence (P05771 2-671 limits assumed): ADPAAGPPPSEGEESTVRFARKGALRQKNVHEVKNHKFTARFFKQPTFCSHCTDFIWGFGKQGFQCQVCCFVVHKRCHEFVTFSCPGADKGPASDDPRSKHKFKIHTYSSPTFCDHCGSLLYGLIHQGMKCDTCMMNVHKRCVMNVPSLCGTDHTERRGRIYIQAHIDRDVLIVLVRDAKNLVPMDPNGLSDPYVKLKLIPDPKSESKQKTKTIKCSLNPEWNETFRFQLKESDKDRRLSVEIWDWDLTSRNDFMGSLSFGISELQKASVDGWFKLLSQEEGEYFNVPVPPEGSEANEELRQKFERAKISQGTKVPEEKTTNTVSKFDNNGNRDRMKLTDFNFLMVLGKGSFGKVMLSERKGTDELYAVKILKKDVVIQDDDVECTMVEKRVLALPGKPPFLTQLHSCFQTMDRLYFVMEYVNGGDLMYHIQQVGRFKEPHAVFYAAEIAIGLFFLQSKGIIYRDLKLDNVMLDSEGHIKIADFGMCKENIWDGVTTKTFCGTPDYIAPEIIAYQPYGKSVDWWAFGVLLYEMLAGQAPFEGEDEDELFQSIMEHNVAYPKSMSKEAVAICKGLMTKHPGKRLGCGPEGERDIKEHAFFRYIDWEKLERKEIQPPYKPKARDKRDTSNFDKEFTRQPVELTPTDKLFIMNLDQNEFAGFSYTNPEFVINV
MAP/microtubule affinity-regulating kinase 3 (Homo sapiens), sequence (P27448 whole entry, looked up): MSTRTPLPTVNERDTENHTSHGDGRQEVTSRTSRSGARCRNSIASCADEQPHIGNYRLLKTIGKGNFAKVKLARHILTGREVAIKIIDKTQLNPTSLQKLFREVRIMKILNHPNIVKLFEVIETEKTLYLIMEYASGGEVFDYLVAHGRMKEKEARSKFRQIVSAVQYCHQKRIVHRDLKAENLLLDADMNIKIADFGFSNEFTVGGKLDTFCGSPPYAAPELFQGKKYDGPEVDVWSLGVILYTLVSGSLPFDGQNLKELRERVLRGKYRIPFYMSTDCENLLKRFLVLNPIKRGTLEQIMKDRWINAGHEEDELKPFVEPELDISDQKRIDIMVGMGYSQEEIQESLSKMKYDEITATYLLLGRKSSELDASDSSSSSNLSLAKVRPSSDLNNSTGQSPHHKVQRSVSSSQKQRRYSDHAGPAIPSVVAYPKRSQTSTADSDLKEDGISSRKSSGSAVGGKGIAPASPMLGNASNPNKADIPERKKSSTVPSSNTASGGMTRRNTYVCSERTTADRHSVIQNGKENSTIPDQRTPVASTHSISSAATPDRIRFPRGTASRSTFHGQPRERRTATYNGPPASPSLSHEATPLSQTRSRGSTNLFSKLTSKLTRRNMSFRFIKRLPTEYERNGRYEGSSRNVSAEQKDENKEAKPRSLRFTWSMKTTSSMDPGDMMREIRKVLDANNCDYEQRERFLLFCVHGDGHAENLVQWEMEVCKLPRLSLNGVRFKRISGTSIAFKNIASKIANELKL
Calcium/calmodulin-dependent protein kinase type II subunit beta (Homo sapiens), sequence (Q13554 whole entry): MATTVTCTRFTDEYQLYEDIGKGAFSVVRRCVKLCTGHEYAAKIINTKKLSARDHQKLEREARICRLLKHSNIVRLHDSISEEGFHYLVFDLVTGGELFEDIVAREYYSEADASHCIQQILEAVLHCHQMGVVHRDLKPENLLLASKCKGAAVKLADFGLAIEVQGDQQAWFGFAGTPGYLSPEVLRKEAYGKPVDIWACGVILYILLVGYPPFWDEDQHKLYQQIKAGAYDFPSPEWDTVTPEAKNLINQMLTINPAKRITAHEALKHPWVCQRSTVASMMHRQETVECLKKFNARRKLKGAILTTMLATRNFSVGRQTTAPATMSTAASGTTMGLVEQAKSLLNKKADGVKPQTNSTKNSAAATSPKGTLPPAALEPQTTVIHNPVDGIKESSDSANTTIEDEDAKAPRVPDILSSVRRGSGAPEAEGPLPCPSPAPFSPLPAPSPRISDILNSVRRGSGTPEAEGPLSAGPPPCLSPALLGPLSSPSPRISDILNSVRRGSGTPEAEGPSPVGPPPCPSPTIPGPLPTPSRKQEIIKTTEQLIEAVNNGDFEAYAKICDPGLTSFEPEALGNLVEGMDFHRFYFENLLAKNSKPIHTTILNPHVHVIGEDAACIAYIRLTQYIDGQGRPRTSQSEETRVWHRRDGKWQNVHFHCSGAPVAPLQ
RAC-beta serine/threonine-protein kinase (Homo sapiens), sequence (P31751 whole entry): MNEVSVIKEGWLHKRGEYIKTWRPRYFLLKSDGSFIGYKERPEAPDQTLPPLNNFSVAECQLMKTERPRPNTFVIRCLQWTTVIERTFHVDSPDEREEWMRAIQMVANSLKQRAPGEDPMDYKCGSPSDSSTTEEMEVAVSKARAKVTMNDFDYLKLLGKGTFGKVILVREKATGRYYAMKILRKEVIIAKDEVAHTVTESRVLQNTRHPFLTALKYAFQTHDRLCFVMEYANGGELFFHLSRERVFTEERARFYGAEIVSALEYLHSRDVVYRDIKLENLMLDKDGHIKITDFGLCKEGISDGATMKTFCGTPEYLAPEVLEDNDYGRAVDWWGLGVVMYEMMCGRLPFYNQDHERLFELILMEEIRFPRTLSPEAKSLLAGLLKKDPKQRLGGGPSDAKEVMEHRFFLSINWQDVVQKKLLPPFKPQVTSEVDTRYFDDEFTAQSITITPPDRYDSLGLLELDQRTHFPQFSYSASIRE

NCCN1C(=O)S/C(=C\CCC2CCCCC2)C1=O
inhibition [1]: 8% | Activity (U-937 [2]): 15% | inhibition [3]: -2% | inhibition [4]: inactive | viability at 10 µM (U-937 [5]): 40.2% | Activity (U-937 [6]): Active | inhibition [7]: 2% | Activity (U-937 [8]): 3.5% | inhibition [9]: 9% | Activity (U-937 [10]): 23.6% | inhibition [11]: 6% | inhibition [12]: 12% | inhibition [13]: 69% | viability at 10 µM (U-937 [14]): 42.9% | inhibition [15]: 0% | inhibition [16]: -4% | inhibition [17]: 0% | inhibition [18]: 27% | inhibition [19]: Active | inhibition (U-937 [20]): Active | inhibition [21]: 3% | inhibition [22]: -5% | inhibition [23]: 14% | inhibition [24]: -2% | inhibition [25]: 60% | inhibition [26]: 16% | Activity (U-937 [27]): 16.5% | inhibition [28]: 10% | inhibition [29]: -1% | inhibition [30]: -5% | inhibition [31]: 4% | growth inhibition (GI) (M12): Active | inhibition [32]: 38% | Activity (U-937 [33]): 2.1%
